Results from ChEMBL document CHEMBL1130034, “Dual metalloprotease inhibitors: mercaptoacetyl-based fused heterocyclic dipeptide mimetics as inhibitors of angiotensin-converting enzyme and neutral endopeptidase” (J Med Chem, 1997).

Experiments:
Rattus norvegicus [1] = assay: Decreased Mean arterial pressure (MAP) in rat after single oral dose of 30 umol/kg; assay type: functional, Artery
Outline: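 Conscious sodium-depleted spontaneously hypertensive rats, n = 7 per group. Single oral dose of 30 μmol/kg (~12 mg/kg); vehicle 5% NaHCO3. Mean arterial pressure followed as change from pre-dose baseline over 24 h.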

[2] = target: T1, Angiotensin-converting enzyme (Oryctolagus cuniculus, UniProt P12822); assay: In vitro inhibition of ACE (Angiotensin I converting enzyme) isolated from rabbit lung extract; conditions: read-out: I50
T1 sequence (P12822 whole entry): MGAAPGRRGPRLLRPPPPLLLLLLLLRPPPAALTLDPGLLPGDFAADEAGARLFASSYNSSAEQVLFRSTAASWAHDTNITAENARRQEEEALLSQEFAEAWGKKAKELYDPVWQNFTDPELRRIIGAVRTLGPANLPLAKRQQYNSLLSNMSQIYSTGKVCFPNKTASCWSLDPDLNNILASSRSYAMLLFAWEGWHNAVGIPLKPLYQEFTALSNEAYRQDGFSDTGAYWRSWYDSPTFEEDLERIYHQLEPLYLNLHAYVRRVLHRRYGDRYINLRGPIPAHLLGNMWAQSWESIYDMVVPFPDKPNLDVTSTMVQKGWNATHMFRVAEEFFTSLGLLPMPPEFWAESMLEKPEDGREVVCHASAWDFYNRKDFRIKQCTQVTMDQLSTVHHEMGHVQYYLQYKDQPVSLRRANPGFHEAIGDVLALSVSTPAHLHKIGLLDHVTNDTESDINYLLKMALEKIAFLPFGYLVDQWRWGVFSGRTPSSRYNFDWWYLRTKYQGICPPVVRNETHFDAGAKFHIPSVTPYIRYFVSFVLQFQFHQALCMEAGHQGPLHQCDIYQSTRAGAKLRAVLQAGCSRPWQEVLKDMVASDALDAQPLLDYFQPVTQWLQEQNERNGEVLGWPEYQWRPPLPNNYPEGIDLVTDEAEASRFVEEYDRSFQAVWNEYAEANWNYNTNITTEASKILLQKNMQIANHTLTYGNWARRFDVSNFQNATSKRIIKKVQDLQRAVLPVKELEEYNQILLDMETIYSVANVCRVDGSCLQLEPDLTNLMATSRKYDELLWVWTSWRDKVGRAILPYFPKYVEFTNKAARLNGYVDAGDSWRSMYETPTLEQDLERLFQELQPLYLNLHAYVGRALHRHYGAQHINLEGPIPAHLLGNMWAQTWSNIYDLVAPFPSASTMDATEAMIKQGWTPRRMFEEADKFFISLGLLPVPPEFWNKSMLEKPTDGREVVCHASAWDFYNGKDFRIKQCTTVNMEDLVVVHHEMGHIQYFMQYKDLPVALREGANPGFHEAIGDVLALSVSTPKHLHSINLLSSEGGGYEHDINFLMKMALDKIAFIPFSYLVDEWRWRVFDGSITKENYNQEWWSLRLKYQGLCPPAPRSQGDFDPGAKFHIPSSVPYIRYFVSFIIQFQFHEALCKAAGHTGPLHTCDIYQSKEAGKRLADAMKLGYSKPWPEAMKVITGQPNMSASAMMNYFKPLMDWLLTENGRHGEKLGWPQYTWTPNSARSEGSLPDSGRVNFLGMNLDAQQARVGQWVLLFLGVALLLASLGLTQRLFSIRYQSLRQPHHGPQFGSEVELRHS
Outline: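 Enzyme source is rabbit lung extract; substrate hippuryl-L-histidyl-L-leucine (HHL); I50 reported.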

Neprilysin = target: T2, Neprilysin (Rattus norvegicus, UniProt P07861); assay: In vitro inhibition of neutral endopeptidase purified from rat kidney using fluorimetry assay; conditions: read-out: I50
T2 sequence (P07861 whole entry): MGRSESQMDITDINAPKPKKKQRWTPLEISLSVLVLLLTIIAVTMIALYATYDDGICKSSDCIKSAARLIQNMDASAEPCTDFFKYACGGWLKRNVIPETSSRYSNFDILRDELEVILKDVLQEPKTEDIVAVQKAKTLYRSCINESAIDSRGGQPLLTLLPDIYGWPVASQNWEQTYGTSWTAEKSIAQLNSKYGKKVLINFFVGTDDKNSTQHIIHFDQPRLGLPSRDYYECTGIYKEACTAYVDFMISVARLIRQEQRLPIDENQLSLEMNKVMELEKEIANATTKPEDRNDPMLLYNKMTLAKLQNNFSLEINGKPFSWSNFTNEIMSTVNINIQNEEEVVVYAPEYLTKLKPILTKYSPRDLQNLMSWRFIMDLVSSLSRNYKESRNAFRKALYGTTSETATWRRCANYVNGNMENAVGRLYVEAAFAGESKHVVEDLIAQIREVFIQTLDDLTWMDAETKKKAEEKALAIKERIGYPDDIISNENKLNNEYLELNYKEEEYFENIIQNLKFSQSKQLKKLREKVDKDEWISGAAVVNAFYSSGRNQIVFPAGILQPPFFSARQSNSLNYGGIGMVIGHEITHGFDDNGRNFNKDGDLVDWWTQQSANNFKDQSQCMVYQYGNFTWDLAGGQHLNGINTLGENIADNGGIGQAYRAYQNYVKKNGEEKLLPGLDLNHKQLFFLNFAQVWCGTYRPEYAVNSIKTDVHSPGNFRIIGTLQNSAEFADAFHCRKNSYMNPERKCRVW
Outline: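 Enzyme from purified rat kidney; fluorometric read-out with dansyl-Gly-Phe-Arg as substrate; I50 reported.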

Rattus norvegicus [3] = assay: 50% inhibition of the AI pressor response in normotensive rat after intravenous administration at a dose 0.5 umol/kg; assay type: functional
Rattus norvegicus [4] = assay: % inhibition of AI pressor response at 60 minutes after intravenous administration of 0.5 micro mol/kg of compound in rat; assay type: functional
Outline: (§1)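 Normotensive rats given intravenous angiotensin I challenges to raise mean arterial pressure. Compound dosed intravenously at 0.5 μmol/kg. Pressor response measured before dosing (control) and at set times afterward. Percent change from the control response taken as % inhibition. Maximal response usually seen about 2 min after dosing.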

Rattus norvegicus [5] = assay: % inhibition of AI pressor response at 120 minutes after intravenous administration of 0.5 micro mol/kg of compound in rat; assay type: functional; outline: as §1
Rattus norvegicus [6] = assay: % inhibition of AI pressor response at 2 minutes after intravenous administration of 0.5 micro mol/kg of compound in rat; assay type: functional; outline: as §1
Rattus norvegicus [7] = assay: % inhibition of AI pressor response at 30 minutes after intravenous administration of 0.5 micro mol/kg of compound in rat; assay type: functional; outline: as §1

IC50 [2] [nM] | IC50 (Neprilysin) [nM] | Compound | MAP (Rattus norvegicus [1]) [mmHg] | ED50 (Rattus norvegicus [3]) [µmol/kg] | Inhibition (Rattus norvegicus [4]) [%] | Inhibition (Rattus norvegicus [5]) [%] | Inhibition (Rattus norvegicus [6]) [%] | Inhibition (Rattus norvegicus [7]) [%]
7 | 26 | O=C(N[C@H]1CCO[C@H]2CC[C@@H](C(=O)O)N2C1=O)[C@@H](S)Cc1ccccc1 |  | 0.06 | 3 |  | 79 | 63
5 | 8 | O=C(N[C@H]1CCS[C@H]2CCC[C@@H](C(=O)O)N2C1=O)[C@@H](S)Cc1ccccc1 [OMAPATRILAT] | 40 | 0.07 | 60 | 58 | 76 | 66

Continued, compound first:

Compound | IC50 [2] [nM] | IC50 (Neprilysin) [nM] | MAP (Rattus norvegicus [1]) [mmHg] | ED50 (Rattus norvegicus [3]) [µmol/kg] | Inhibition (Rattus norvegicus [4]) [%] | Inhibition (Rattus norvegicus [5]) [%] | Inhibition (Rattus norvegicus [6]) [%] | Inhibition (Rattus norvegicus [7]) [%]
CCC(=O)O[C@@H](O[P@](=O)(CCCCc1ccccc1)CC(=O)N1C[C@H](C2CCCCC2)C[C@H]1C(=O)O)C(C)C [FOSINOPRIL] |  |  | 20 |  |  |  |  | 
O=C(N[C@H]1CCS[C@H]2CC[C@@H](C(=O)O)N2C1=O)[C@@H](S)Cc1ccccc1 | 4 | 4 |  | 0.03 | 60 | 25 | 82 | 76
CCOC(C)=O.O=C(N[C@H]1CCO[C@H]2CCC[C@@H](C(=O)O)N2C1=O)[C@@H](S)Cc1ccccc1 | 8 | 9 |  | 0.05 |  |  | 83 | 3
CCOC(C)=O.O=C(N[C@H]1CS[C@H]2CCC[C@@H](C(=O)O)N2C1=O)[C@@H](S)Cc1ccccc1 | 5 | 42 |  | 0.23 |  |  | 78 | 3
O=C(N[C@H]1CCC[C@H]2CC[C@@H](C(=O)O)N2C1=O)[C@@H](S)Cc1ccccc1 |  |  |  |  | 3 |  | 75 | 34
O=C(N[C@H]1CCC[C@H]2CCC[C@@H](C(=O)O)N2C1=O)[C@@H](S)Cc1ccccc1 |  |  |  |  | 35 | 11 | 71 | 65
